Drawing on ChEMBL document CHEMBL1137388, “A novel class of potent nonglycosidic and nonpeptidic pan-selectin inhibitors” (2006), this text covers inhibition and Activity for 18 compounds.

Calls of active or inactive are those of the source. The calls are words filed in the database; no cut-off is given here.

The target of assay [1] is T1, E-selectin (Homo sapiens) (UniProt P16581).
T1 sequence (whole entry): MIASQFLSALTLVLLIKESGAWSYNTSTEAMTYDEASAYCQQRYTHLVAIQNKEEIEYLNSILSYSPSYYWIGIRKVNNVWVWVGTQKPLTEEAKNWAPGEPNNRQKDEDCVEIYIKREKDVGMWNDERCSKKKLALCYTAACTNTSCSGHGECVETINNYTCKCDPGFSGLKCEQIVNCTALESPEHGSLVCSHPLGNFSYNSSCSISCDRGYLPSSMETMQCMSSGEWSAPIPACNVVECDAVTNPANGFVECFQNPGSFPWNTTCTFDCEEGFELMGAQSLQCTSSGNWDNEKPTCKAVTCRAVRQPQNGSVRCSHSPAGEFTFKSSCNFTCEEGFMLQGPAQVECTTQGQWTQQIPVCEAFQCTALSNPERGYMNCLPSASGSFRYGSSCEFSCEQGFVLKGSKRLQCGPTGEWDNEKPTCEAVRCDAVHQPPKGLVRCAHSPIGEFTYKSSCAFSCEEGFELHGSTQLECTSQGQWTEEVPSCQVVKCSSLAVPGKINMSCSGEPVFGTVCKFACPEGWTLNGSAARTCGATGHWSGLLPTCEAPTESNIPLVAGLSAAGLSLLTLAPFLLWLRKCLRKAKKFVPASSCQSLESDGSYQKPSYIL
The assay can be described thus: Inhibition of sLex binding to E-selectin at 100 uM relative to control by glyco-ELISA assay. An outline of the steps:
(§1)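 Cell-free competitive binding assay. The named selectin is immobilized on microtiter plates, and compound plus sLex-tyrosine sulfate on biotinylated polyacrylamide are added. After incubation, bound ligand is detected by streptavidin-peroxidase, OD 414 nm, with empty-plate absorbance subtracted. Wells coated only with sLex define 0%; EDTA (blocks Ca2+-dependent binding) defines 100% inhibition.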

The target of assay [2] is T2, L-selectin (Homo sapiens) (UniProt P14151).
T2 sequence (whole entry): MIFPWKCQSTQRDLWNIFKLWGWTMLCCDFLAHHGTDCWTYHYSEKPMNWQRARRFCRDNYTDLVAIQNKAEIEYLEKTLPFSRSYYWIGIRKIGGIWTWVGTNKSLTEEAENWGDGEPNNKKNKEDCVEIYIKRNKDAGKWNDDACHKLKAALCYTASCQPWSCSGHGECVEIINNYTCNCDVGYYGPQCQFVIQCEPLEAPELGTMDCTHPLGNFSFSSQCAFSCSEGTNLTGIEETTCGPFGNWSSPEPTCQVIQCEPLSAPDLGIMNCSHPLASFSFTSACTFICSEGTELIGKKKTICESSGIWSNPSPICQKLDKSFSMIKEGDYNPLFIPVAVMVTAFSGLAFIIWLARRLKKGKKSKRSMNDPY
The assay can be described thus: Inhibition of sLex binding to L-selectin at 500 uM relative to control by glyco-ELISA assay. The gist of the method: as §1
In general terms: In an ELISA, binding on a coated surface is turned into a signal by an enzyme label.

Assay [3] can be described thus: Inhibition of MM6 cell adhesion to BAEC at 100 uM relative to control by static assay. It counts as functional. The gist of the method: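 BAEC monolayers (passage 1-3, 7 days after seeding) stimulated with 20 ng/mL TNFα for 4 or 16 h, test agent in DMSO or vehicle for 20 min at 37 °C/5% CO2. After washing, leukocytes added at 1 × 10^6 cells/mL for 30 min at 37 °C. Non-adherent cells washed off, adherent cells counted microscopically. TNFα-stimulated adhesion set to 100%. Single concentration, 100 µM.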

The target of assay [4] is T3, P-selectin (Homo sapiens) (UniProt P16109).
T3 sequence (whole entry): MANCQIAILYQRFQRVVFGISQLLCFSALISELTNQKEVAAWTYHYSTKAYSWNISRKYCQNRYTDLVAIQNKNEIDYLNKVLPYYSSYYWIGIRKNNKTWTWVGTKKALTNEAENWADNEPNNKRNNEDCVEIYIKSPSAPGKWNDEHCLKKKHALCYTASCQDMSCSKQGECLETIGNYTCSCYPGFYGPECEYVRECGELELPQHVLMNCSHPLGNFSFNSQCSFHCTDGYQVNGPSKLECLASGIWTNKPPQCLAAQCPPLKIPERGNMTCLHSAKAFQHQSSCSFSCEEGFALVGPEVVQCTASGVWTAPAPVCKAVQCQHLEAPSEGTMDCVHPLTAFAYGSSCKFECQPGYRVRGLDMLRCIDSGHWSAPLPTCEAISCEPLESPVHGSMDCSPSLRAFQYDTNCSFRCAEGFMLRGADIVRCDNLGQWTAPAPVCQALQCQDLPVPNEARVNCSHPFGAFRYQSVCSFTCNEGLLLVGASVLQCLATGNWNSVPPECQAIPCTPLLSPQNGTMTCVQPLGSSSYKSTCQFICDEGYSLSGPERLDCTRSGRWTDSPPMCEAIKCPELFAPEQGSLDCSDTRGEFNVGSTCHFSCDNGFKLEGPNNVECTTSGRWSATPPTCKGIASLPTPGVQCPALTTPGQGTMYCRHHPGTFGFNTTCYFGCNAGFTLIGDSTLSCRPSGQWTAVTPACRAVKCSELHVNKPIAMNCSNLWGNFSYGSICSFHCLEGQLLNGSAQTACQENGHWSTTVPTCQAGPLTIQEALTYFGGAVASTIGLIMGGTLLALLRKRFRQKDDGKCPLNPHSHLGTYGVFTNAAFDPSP
The assay can be described thus: Inhibition of sLex binding to P-selectin at 500 uM relative to control by glyco-ELISA assay. The gist of the method:
as §1

For the next assay, the system named is AEC. The assay can be described thus: Viability of BAEC by Roche-XTT assay relative to control. It counts as functional, Bos taurus. Details: concentration or dose not given beside the values. The gist of the method:
(§2)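 XTT assay: metabolically active cells convert yellow tetrazolium XTT to orange formazan. Untreated control viability set to 100%. Cells were BAEC or MM6 as named in each line; MM6 tested at 100 µM.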
For orientation: Tetrazolium dyes change colour on reduction, which living cells bring about.

Another assay concerns MONO-MAC-6. The assay can be described thus: Viability of MM6 cells at 100 uM by Roche-XTT assay relative to control. It counts as functional, Homo sapiens. An outline of the steps: as §2
Assay [5] in a line: Viability in ATP-lite assay relative to control. It counts as functional. Set-up: concentration or dose not given beside the values.
The test system of another assay is Mus musculus. The assay can be described thus: Reduction in proteose peptone-induced PMN extravasation in C57BL/J mouse peritonitis model at 100 mg/kg. Set-up: dose 100 mg/kg. It counts as functional, organism-based.
Assay [6] addresses T1, E-selectin (Homo sapiens). The assay can be described thus: Inhibition of sLex binding to E-selectin at 500 uM relative to control by glyco-ELISA assay. The gist of the method:
as §1

As usually defined, the inhibition is the change of the read-out against control, counted positive when it falls.

For the compound `CCCCCCCCCCOc1cc(OCCCCCCCCCC)cc(OCCCCCCON=C(c2ccc(Cl)cc2)c2ccc(Cl)cc2)c1`, the inhibition in assay [1] turned out to be 2%; in [2], 5%; in assay [4], 2%. For the same compound, the inhibition at 100 µM in assay [3] worked out at 24%.
In the case of `CCCCCCCCCCOc1cccc(OCCCCCC(=O)N(Cc2ccc(C(=O)O)cc2)c2cccc(C(=O)O)c2)c1`, the inhibition in assay [1] was found to be 42%; in assay [2], 103%; in [4], 103%. The Activity was 20% in the assay on AEC, 101% in the assay on MONO-MAC-6 and 4% in assay [5]. In assay [3], the inhibition at 100 µM was 70%.
Consider `CCCCCCCCCCOc1cccc(OCCCCCC(=O)N(Cc2ccc(C(=O)O)cc2)c2ccc(C(=O)O)cc2)c1`, for which, in the assay on AEC, the Activity is 100%. In addition, the inhibition at 100 µM in assay [3] was 93%.
With `CCCCCCCCCCOc1cc(OCCCCCCCCCC)cc(OCCCCCCN(Cc2ccc(C(=O)OC)cc2)c2ccc(C(=O)OC)cc2)c1`, the results for the Activity in the assay with AEC and in the assay on MONO-MAC-6 were 111% and 5%, respectively. Further, the inhibition at 100 µM in assay [3] amounted to 61%.
As for `CCCCCCCCCCOc1cc(OCCCCCCCCCC)cc(OCCCCCCON=C(c2ccc(C(=O)O)cc2)c2ccc(C(=O)O)cc2)c1`, the inhibition in assay [2] was found to be 6%; in [4], 2%. Further, the Activity in the assay with AEC turned out to be 110%; with MONO-MAC-6, 84%. The inhibition at 100 µM in [3] was found to be 90%.
In the case of `CCCCCCCCCCOc1cc(OCCCCCCCCCC)cc(OCCCCCCO/N=C(/c2ccc(C(=O)O)cc2)c2cccc(C(=O)O)c2)c1`, the inhibition worked out at 50% in [2] and 34% in assay [4]. Also, the inhibition at 100 µM in assay [3] turned out to be 100%.
Turning to `CCCCCCCCCCOc1cc(OCCCCCCCCCC)cc(OCCCCCC(=O)N(Cc2ccc(C(=O)OC)cc2)c2ccc(C(=O)OC)cc2)c1`, the results for the inhibition in [2] and in assay [4] were 26% and 27%, respectively. In assay [3], the inhibition at 100 µM came out at 26%.
In the case of `CCCCCCCCCCOc1cccc(OCCCCCC(=O)N(Cc2ccc(C(=O)OC)cc2)c2ccc(C(=O)OC)cc2)c1`, the inhibition in assay [1] came to 65%; in assay [2] it was 75%; in [4], 78%. For the same compound, the Activity with MONO-MAC-6 was found to be 80%; in assay [5], 68%. Moreover, the inhibition at 100 µM in assay [3] was found to be 26%.
With `CCCCCCCCCCOc1cc(OCCCCCCCCCC)cc(OCCCCCC(=O)N(c2ccc(C(=O)O)cc2)c2cccc(C(=O)O)c2)c1`, the values for the inhibition in assay [2] and in [4] were 53% and 58%, respectively.
As for `CC(=O)N[C@H]1[C@H]([C@H](O)[C@H](O)CO)O[C@@](O[C@H]2[C@@H](O)[C@@H](CO)O[C@@H](O[C@@H]([C@H](O[C@@H]3O[C@@H](C)[C@@H](O)[C@@H](O)[C@@H]3O)[C@H](C=O)NC(C)=O)[C@H](O)CO)[C@@H]2O)(C(=O)O)C[C@@H]1O` [SIALYL LEWIS X], in the assay on Mus musculus, the outcome was inactive. For the same compound, the inhibition at 100 µM in [3] turned out to be 41%.
With `CCCCCCCCCCOc1cc(OCCCCCCCCCC)cc(OCCCCCC(=O)N(Cc2ccc(C(=O)O)cc2)c2cccc(C(=O)O)c2)c1`, the values for the inhibition in assay [1], in assay [2] and in assay [4] were 43%, 92% and 95%, respectively. Further, the Activity turned out to be 46% with AEC, 11% in the assay on MONO-MAC-6 and 0% in assay [5]. The inhibition at 100 µM in [3] worked out at 82%.
Consider `CCCCCCCCCCOc1cc(OCCCCCCCCCC)cc(OCCCCCC(=O)N(c2ccc(C(=O)OC)cc2)c2ccc(C(=O)OC)cc2)c1`, for which the results for the inhibition in assay [6], in assay [2] and in [4] were 5%, 16% and 16%, respectively. Besides, in [3], the inhibition at 100 µM amounted to 10%.
On to `CCCCCCCCCCOc1cc(OCCCCCCCCCC)cc(OCCCCCC(=O)N(Cc2ccc(C(=O)O)cc2)c2ccc(C(=O)O)cc2)c1`, for which the inhibition in [2] came out at 50%; in [4], 49%. In the assay on AEC, the Activity is recorded as 36%. The inhibition at 100 µM in assay [3] is 56%.
With `O=C(O)c1ccc(N(C(=O)CCCCCBr)c2cccc(C(=O)O)c2)cc1`, the inhibition in assay [2] came to 5%; in assay [4], 19%. For the same compound, the Activity in the assay on AEC was 75%. Further, the inhibition at 100 µM in assay [3] is 2%.
In the case of `CCCCCCCCCCOc1cc(OCCCCCCCCCC)cc(OCCCCCC(=O)N(c2ccc(C(=O)OC)cc2)c2ccc(C(=O)OC)c(C(=O)OC)c2)c1`, the figures for the inhibition in [6], in [2] and in assay [4] were 73%, 95% and 90%, respectively. Further, the Activity with AEC is 90%; with MONO-MAC-6, 50%; in assay [5] it was 58%. The inhibition at 100 µM in assay [3] was determined as 115%.
Turning to `CCCCCCCCCCOc1cc(OCCCCCCCCCC)cc(OCCCCCCN(Cc2ccc(C(=O)O)cc2)c2ccc(C(=O)O)cc2)c1`, the Activity in the assay with MONO-MAC-6 amounted to 10%. Also, in assay [3], the inhibition at 100 µM came to 100%.
As to `CCCCCCCCCCOc1cccc(OCCCCCC(=O)N(Cc2ccc(C(=O)OC)cc2)c2cccc(C(=O)OC)c2)c1`, the results for the inhibition in assay [1], in [2] and in assay [4] were 18%, 86% and 79%, respectively. Also, the Activity with AEC stood at 99%; in the assay with MONO-MAC-6, 98%; in [5], 62%. The inhibition at 100 µM in [3] came out at 45%.
Turning to `O=C(O)c1ccc(N(C(=O)CCCCCBr)c2ccc(C(=O)O)cc2)cc1`, the results for the inhibition in [1], in [2] and in [4] were 5%, 6% and 12%, respectively. Besides, in assay [3], the inhibition at 100 µM came out at 4%.
